Activity calls are given as the source filed them.
How the values were obtained:
[1] = system: Candida albicans; assay: Antimicrobial activity against Candida albicans DSM 1386 by disk diffusion method; assay type: functional, organism-based
Outline: (§1)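 Samples were fungal products from potato dextrose broth cultures, tested alongside authentic standards. Organic extracts of mycelia and broth were dried by rotary evaporation at 30 °C and redissolved in 1 mL HPLC-grade methanol.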

[2] = system: Escherichia coli; assay: Antimicrobial activity against Escherichia coli DSM 682 by disk diffusion method; assay type: functional, organism-based; outline: as §1
[3] = system: Salmonella enterica subsp. enterica; assay: Antimicrobial activity against Salmonella enterica ssp. enterica DSM 9898 by disk diffusion method; assay type: functional, organism-based; outline: as §1
[4] = system: Staphylococcus aureus; assay: Antimicrobial activity against Staphylococcus aureus ssp. Aureus DSM 799 by disk diffusion method; assay type: functional; outline: as §1
[5] = system: Klebsiella pneumoniae subsp. pneumoniae; assay: Antimicrobial activity against Klebsiella pneumoniae ssp. ozaenae DSM 681 by disk diffusion method; assay type: functional, organism-based; outline: as §1
[6] = system: Aspergillus niger; assay: Antimicrobial activity against Aspergillus niger DSM 1988 by disk diffusion method; assay type: functional, organism-based; outline: as §1
[7] = system: Pseudomonas aeruginosa; assay: Antimicrobial activity against Pseudomonas aeruginosa DSM 1128 by disk diffusion method; assay type: functional, organism-based; outline: as §1

Measured: Activity

Cc1cc(O)c2c(=O)c3c(O)cc(O)c4c5c(O)cc(O)c6c(=O)c7c(O)cc(C)c8c1c2c(c34)c(c78)c65
active: all assays above

Cc1cc(O)c2c(c1)C(=O)c1cc(O)cc(O)c1C2=O
active: all assays above

— ChEMBL document CHEMBL1144777, “An endophytic fungus from Hypericum perforatum that produces hypericin” (J Nat Prod, 2008)
